In data set [1] the test system is NIH3T3 cells. Kind of data set: CCK8 anti-proliferative assay, mouse fibroblast cell line. The following applies: for IC50: CCK8; for inhibition at 500 µM: NIH3T3, read-out: Inhibition% @ 0.5 mM; for inhibition at 1000 µM: NIH3T3, read-out: Inhibition% @ 1 mM; for proliferation (fixed cell morphology): NHI3T3, 0.050 mM for 24 h. The class given is cell-based. In a few lines: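 NIH3T3 cells in F12K/DMEM with 10% heat-inactivated FBS and penicillin/streptomycin. Log-phase cells seeded at 5 × 10^3 cells/well for 24 h, then exposed to a range of test-compound concentrations for 72 h. Single-point inhibition taken at 1 mM and 0.5 mM. CCK8 added for 1–4 h; absorbance read at 450 nm. IC50 by curve fitting; mean (±SD) of ≥3 independent determinations.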

The test system of another data set is HFL1. Kind of data set: CCK8 antiproliferative assay, human fibroblast cell line. The class given is cell-based. The settings on record: for proliferation (fixed cell morphology): HFL1, 0.050 mM for 24 h; for IC50: Homo sapiens, HFL1. In a few lines: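 HFL1 human fibroblasts grown in F12K/DMEM with 10% heat-inactivated FBS and penicillin/streptomycin. Cells treated with test compound for 48 h, and viability read by CCK8 absorbance at 450 nm. Curve fitting gave IC50. For morphology, cells were treated for 24 h, fixed, and imaged by light microscopy with a 10× objective.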
A general note: Formazan colour is commonly taken as a measure of viable cells.

Another data set can be described thus: Solubility in water. The settings on record: compared with 11a and 11b. The data set is classed as physicochemical.
For the next data set, the system named is α-SMA. Kind of data set: Immunofluorescence, α-SMA expression. The data set is classed as cell-based, mouse. The settings on record: NHI3T3 cells, TGF-β1 (10 ng mL^−1) and 9d (50 μM). In a few lines:
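NIH3T3 cells grown on coverslips and co-treated with TGF-β1 (10 ng mL−1) and test compound (50 μM) for 24 h. Fixed in 4% paraformaldehyde, then incubated with primary anti-α-SMA overnight at 4 °C. Detected with FITC-conjugated anti-rabbit IgG; nuclei stained with DAPI. Imaged by confocal microscopy; two technical replicates, three biological repeats.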

Another data set has as its system KM mice. Kind of data set: Acute toxicity experiment and histopathologic examination. The data set is classed as in vivo. The following applies: caudal vein injection, 100/150/300 mg kg^−1.
For the next data set, the system named is E-cadherin. Kind of data set: Immunofluorescence, E-cadherin expression. The class given is cell-based, mouse. The settings on record: NHI3T3 cells, TGF-β1 (10 ng mL^−1) and 9d (50 μM).
The test system of the next data set is NHI3T3 cells. Kind of data set: Transwell / cell migration assay. The data set is classed as cell-based, mouse.
The subject of data set [2] is NIH3T3 cells. The settings on record: pirfenidone, reported in the literature; cited from earlier work.
The conditions of data set [3]: clinical trials, after administration of pirfenidone; cited from earlier work.
[4] abbreviates: Mus musculus, NIH3T3, NIH3T3 cells, averages ±SD of at least three determinations.
The mark [5] stands for this setting: Mus musculus, NIH3T3, NIH3T3 cells.

Consider 16 molecules from publication PMC9102048 (RSC Advances, 2022).

Read-outs that look alike come from different tables or passages of the source. Where only a bound is given, the exact number is not on record here.

Turning to “1-Benzyl-5-(trifluoromethyl)pyridin-2(1H)-one [Compound 7a]”, in the data set on NIH3T3 cells [1] (NIH3T3 cells, CCK8, 0.5 mM), the “Inhibition% @ 0.5 mM” value turned out to be 20.58%. Besides, in the data set with NIH3T3 cells [1] (NIH3T3 cells, CCK8, 1 mM), the “Inhibition% @ 1 mM” value is given as 40.95%. In the data set on NIH3T3 cells [1] (NIH3T3 cells, averages ±SD of at least three determinations), this molecule came in with an IC50 of over 500 µM.

In turn, `CC(=O)Nc1ccc(-n2cc(C(F)(F)F)ccc2=O)cc1` [Compound 4a, N-(4-(2-oxo-5-(Trifluoromethyl)pyridin-1(2H)-yl)phenyl)acetamide] displayed an IC50 in the data set on NIH3T3 cells [1] (setting [4]) of over 1000 µM. In the data set with NIH3T3 cells [1] (Mus musculus), the inhibition at 500 µM was 10.4% and the inhibition at 1000 µM turned out to be 32.6%.

In the case of `CC(=O)Nc1ccc(-n2cc(C)ccc2=O)cc1` [Compound 4b, N-(4-(5-Methyl-2-oxopyridin-1(2H)-yl)phenyl)acetamide], the IC50 in the data set with NIH3T3 cells [1] (setting [4]) is over 1000 µM. Also, in the data set on NIH3T3 cells [1] (Mus musculus), the inhibition at 500 µM amounted to 1.3% and the inhibition at 1000 µM came to 25.7%.

In the data set on NIH3T3 cells [1] (setting [4]), `CN1CCN(CC(=O)Nc2ccc(-n3cc(C(F)(F)F)ccc3=O)cc2)CC1` [Compound 5a, 2-(4-Methylpiperazin-1-yl)-N-(4-(2-oxo-5-(trifluoromethyl)pyridin-1(2H)-yl)phenyl)acetamide] displayed an IC50 of 341 ± 7.3 µM. In the data set with NIH3T3 cells [1] (Mus musculus), the inhibition at 500 µM turned out to be 51.8% and the inhibition at 1000 µM was 62.4%.

In turn, `CN(C)CC(=O)Nc1ccc(-n2cc(C(F)(F)F)ccc2=O)cc1` [Compound 5b, 2-(Dimethylamino)-N-(4-(2-oxo-5-(trifluoromethyl)pyridin-1(2H)-yl)phenyl)acetamide] had an IC50 in the data set on NIH3T3 cells [1] (setting [4]) of over 500 µM. In addition, in the data set on NIH3T3 cells [1] (Mus musculus), the inhibition at 500 µM stood at 34.2% and the inhibition at 1000 µM worked out at 45.8%.

For `Cc1ccc(=O)n(-c2ccc(NC(=O)[C@@H](C)N(C)C)cc2)c1` [Compound 5c, (R)-2-(Dimethylamino)-N-(4-(5-methyl-2-oxopyridin-1(2H)-yl)phenyl)propanamide], the figures for the IC50 with NIH3T3 cells [1] (setting [5]) and with NIH3T3 cells [1] (setting [4]) were 490 µM and 490.2 ± 2.7 µM, respectively. Also, the inhibition at 500 µM with NIH3T3 cells [1] (Mus musculus) is 26.8%. In addition, the inhibition at 1000 µM in the data set with NIH3T3 cells [1] (Mus musculus) turned out to be 52.9%.

As to `CC(=O)Nc1ccc(Cn2cc(C(F)(F)F)ccc2=O)cc1` [Compound 9a, N-(4-((2-oxo-5-(Trifluoromethyl)pyridin-1(2H)-yl)methyl)phenyl)acetamide], inhibition with NIH3T3 cells [1] (setting [4]) was half-maximal at 132 ± 2.3 µM (IC50). Moreover, in the data set on NIH3T3 cells [1] (Mus musculus), the inhibition at 500 µM amounted to 68.4% and the inhibition at 1000 µM was determined as 86.2%.

`CC(=O)N(C(C)=O)c1ccc(Cn2cc(C(F)(F)F)ccc2=O)cc1` [Compound 9b, N-Acetyl-N-(4-((2-oxo-5-(trifluoromethyl)pyridin-1(2H)-yl)methyl)phenyl)acetamide]: the “proliferation (fixed cell morphology)” value in the data set on HFL1 and in the data set on NIH3T3 cells [1] was “effectively inhibited” throughout. The IC50 with HFL1 was 48 µM; with NIH3T3 cells [1] (setting [5]), 87 µM; in the data set on NIH3T3 cells [1] (setting [4]), 87.5 ± 0.7 µM. In addition, the solubility in water result in the data set “Solubility in water” was “good solubility in water”. Further, the inhibition at 500 µM with NIH3T3 cells [1] (Mus musculus) turned out to be 80.6%. In addition, in the data set on NIH3T3 cells [1] (Mus musculus), the inhibition at 1000 µM turned out to be 90.5%.

In the data set with NIH3T3 cells [1] (setting [4]), `CC(=O)Nc1ccc(Cn2cc(C)ccc2=O)cc1` [Compound 9c, N-(4-((5-Methyl-2-oxopyridin-1(2H)-yl)methyl)phenyl)acetamide] yielded an IC50 of 113 ± 1.9 µM. In addition, in the data set on NIH3T3 cells [1] (Mus musculus), the inhibition at 500 µM amounted to 72.5% and the inhibition at 1000 µM came to 89%.

Take `CC(=O)N(C(C)=O)c1ccc(Cn2cc(C)ccc2=O)cc1` [Compound 9d, N-Acetyl-N-(4-((5-methyl-2-oxopyridin-1(2H)-yl)methyl)phenyl)acetamide]: the “proliferation (fixed cell morphology)” value in the data set on HFL1 and in the data set with NIH3T3 cells [1] was “effectively inhibited” throughout. The results for the IC50 in the data set on HFL1, in the data set on NIH3T3 cells [1] (setting [5]) and in the data set with NIH3T3 cells [1] (setting [4]) were 35 µM, 69 µM and 69.1 ± 2.7 µM, respectively. For the same molecule, the “expression of α-SMA” value in the data set on α-SMA is listed as “decreased”. In the data set on KM mice, the “histopathology (H&E) of liver, kidney, heart, spleen” value was “no pathological abnormalities such as inflammation, injury and necrosis”. Also, the solubility in water entry in “Solubility in water” is reported as “good solubility in water”. Also, the “expression of E-cadherin” value with E-cadherin is “reversed after 9d treatment, higher than the control group”. Also, the “3T3 cell migration (transwell)” value in the data set on NHI3T3 cells (9d 50 μM) is recorded as “markedly inhibited”. Further, the “cell migration OD value” is recorded as “about 0.8” with NHI3T3 cells (9d + TGF-β1, OD value of the control is 1.0, TGF-β1 alone about 1.7) and “about 0.35” with NHI3T3 cells (9d alone, 50 μM, OD value of the control is 1.0). Besides, the inhibition at 500 µM in the data set with NIH3T3 cells [1] (Mus musculus) stood at 88.4%. For the same molecule, the inhibition at 1000 µM with NIH3T3 cells [1] (Mus musculus) worked out at 98.7%. The “times the anti-fibrosis activity of pirfenidone” value in the data set on NIH3T3 cells [1] (relative to pirfenidone IC50 2.75 mM) is “more than 40 times”.

In the data set with NIH3T3 cells [1] (setting [4]), `CN1CCN(CC(=O)Nc2ccc(Cn3cc(C(F)(F)F)ccc3=O)cc2)CC1` [Compound 10a, 2-(4-Methylpiperazin-1-yl)-N-(4-((2-oxo-5-(trifluoromethyl)pyridin-1(2H)-yl)methyl)phenyl)acetamide] displayed an IC50 of 246.3 ± 1.8 µM. Further, in the data set with NIH3T3 cells [1] (Mus musculus), the inhibition at 500 µM stood at 66.5% and the inhibition at 1000 µM turned out to be 87.7%.

`CN(C)CC(=O)Nc1ccc(Cn2cc(C(F)(F)F)ccc2=O)cc1` [Compound 10d, 2-(Dimethylamino)-N-(4-((2-oxo-5-(trifluoromethyl)pyridin-1(2H)-yl)methyl)phenyl)acetamide] showed an IC50 in the data set on NIH3T3 cells [1] (setting [4]) of 273.1 ± 1.5 µM. In addition, in the data set on NIH3T3 cells [1] (Mus musculus), the inhibition at 500 µM worked out at 52.4% and the inhibition at 1000 µM was found to be 71.3%.

`CC(=O)N(C)c1ccc(Cn2cc(C(F)(F)F)ccc2=O)cc1` [Compound 11a, N-Methyl-N-(4-((2-oxo-5-(trifluoromethyl)pyridin-1(2H)-yl)methyl)phenyl)acetamide] had an IC50 in the data set on NIH3T3 cells [1] (setting [4]) of 146 ± 5.5 µM. In addition, in the data set on NIH3T3 cells [1] (Mus musculus), the inhibition at 500 µM stood at 67.9% and the inhibition at 1000 µM was 78.5%.

On to `CC(=O)N(C)c1ccc(Cn2cc(C)ccc2=O)cc1` [Compound 11b, N-Methyl-N-(4-((5-methyl-2-oxopyridin-1(2H)-yl)methyl)phenyl)acetamide], for which the IC50 in the data set with NIH3T3 cells [1] (setting [4]) worked out at 140 ± 9.8 µM. For the same molecule, in the data set on NIH3T3 cells [1] (Mus musculus), the inhibition at 500 µM was 66.7% and the inhibition at 1000 µM worked out at 79.4%.

Consider `Cc1ccc(=O)n(-c2ccccc2)c1` [pirfenidone, 5-methyl-1-phenyl-2[1H]-pyridone, reference compound], for which the IC50 with NIH3T3 cells [2] was 2750 µM. Moreover, in data set [3], the incidence of photo-sensitivity is on record as 51.7%. In the data set on NIH3T3 cells [1] (setting [4]), this molecule gave an IC50 of over 1000 µM. In the data set on NIH3T3 cells [1] (Mus musculus), the inhibition at 500 µM amounted to 17.9% and the inhibition at 1000 µM stood at 35.7%.

Consider “TGF-β1: recombinant TGF-β1, key fibrogenic factor used to induce epithelial–mesenchymal transition and cell migration [reference compound]”, for which the “cell migration OD value” in the data set on NHI3T3 cells (TGF-β1 alone, OD value of the control is 1.0) is “about 1.7”.

Usually IC50 stands for the point on the concentration scale where inhibition reaches its midpoint. Usually inhibition stands for the change of the read-out against control, counted positive when it falls.
